Measurements of several laboratories.
Target: Serine/threonine-protein kinase Sgk2 (SGK2, Homo sapiens, UniProt Q9HBY8)
One construct used (Q9HBY8 1-367): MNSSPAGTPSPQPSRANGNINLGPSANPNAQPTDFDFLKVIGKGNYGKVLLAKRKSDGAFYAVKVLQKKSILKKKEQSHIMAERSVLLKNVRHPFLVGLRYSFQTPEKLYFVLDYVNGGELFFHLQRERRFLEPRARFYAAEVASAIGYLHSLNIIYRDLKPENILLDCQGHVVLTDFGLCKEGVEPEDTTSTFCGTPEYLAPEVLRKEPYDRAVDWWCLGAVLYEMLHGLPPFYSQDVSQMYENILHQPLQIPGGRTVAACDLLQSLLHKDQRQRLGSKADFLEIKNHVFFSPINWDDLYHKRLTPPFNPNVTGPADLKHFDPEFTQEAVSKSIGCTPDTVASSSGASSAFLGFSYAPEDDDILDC

`O=C(NS(=O)(=O)c1ccc(NCC2CCOCC2)c([N+](=O)[O-])c1)c1ccc(N2CCN(Cc3ccc(C(F)(F)F)cc3-c3ccc(Cl)cc3)CC2)cc1Oc1cnc2[nH]ccc2c1` has a remaining binding of 100% (cell-free assay, competition with immobilised ligand; 1 µM).
`Cn1cnc(Br)c1C1=CN(c2ncnc3[nH]cnc23)CCS1` has an inhibition of 20.8% (enzyme activity, inhibitor, radiometric; 50 nM).
For `N#CCCc1ccc2c(c1)-c1[nH]c3ccc([N+](=O)[O-])cc3c1CC(=O)N2`, the remaining signal was 114% (cell-free assay; 0.5 µM).
`CCN(CC)CCNC(=O)c1c(C)[nH]c(/C=C2\C(=O)Nc3ccc(F)cc32)c1C` has an inhibition of 4% (enzyme activity, inhibitor; 0.3 µM).
With `O=C(Nc1cnn(-c2csc(C(=O)NC3COC3)c2)c1)Nc1c(F)cccc1Cl` the remaining activity was 88.6% (enzyme activity, inhibitor; 5 µM).
`Cc1cnc(NC2CCOCC2)nc1-n1cnc(C(=O)NC(CN)c2cc(F)cc(Cl)c2)c1` (stereo not shown) gave a remaining activity of 25% (enzyme activity, inhibitor, radiometric; 1 µM).
The activity vs control of `Cc1cc(NC(=O)c2cccc3cc(-c4cccc5[nH]nc(N)c45)ccc23)ccc1F` is reported as 76% (enzyme activity, inhibitor; 0.1 µM).
With `COc1cc(Cl)c(C(=O)N[C@@H](CN[C@H]2CC[C@@H](N)CC2)Cc2ccc(C#N)cc2)cc1-c1ccc(CN[C@H](C)c2ccc(C)cc2)o1` the remaining activity was 82% (enzyme activity, inhibitor; 1 µM).
`CCCOc1ccc(OC)c(F)c1C(=O)c1ccc(C(=O)N[C@@H]2CNC[C@H]2NC(=O)c2ccc3[nH]ncc3c2)cc1` has a remaining activity of 1% (enzyme activity, inhibitor; 10 µM).
`CSc1cccnc1N1CCN(Cc2nc3ccccc3[nH]2)CC1` has a remaining binding of 81% (cell-free assay, competition with immobilised ligand; 1 µM).
With `CC(C)(O)[C@H]1CC[C@H](Nc2ccc3ncc(-c4cccc(C(F)(F)F)c4)n3n2)CC1` the remaining activity was 96.1% (enzyme activity, inhibitor; 1 µM).
With `CNC(=O)c1cc(Oc2ccc(NC(=O)Nc3ccc(Cl)c(C(F)(F)F)c3)cc2)ccn1` the inhibition was -2% (enzyme activity, inhibitor; 10 µM).
With `O=C1CCc2cc(Nc3cc(OC4CCOCC4)c([N+](=O)[O-])cc3Cl)ccc2N1` the remaining binding was 80% (cell-free assay, competition with immobilised ligand; 1 µM).
For `O=C1NC(=O)c2cc(Nc3ccc(F)cc3)c(Nc3ccc(F)cc3)cc21`, the remaining signal was 99.7% (cell-free assay; 0.5 µM).
The remaining activity of `CCN(CC)c1ccc(C2=NNC(=O)CC2C)cc1[N+](=O)[O-]` (stereo not shown) is reported as 104% (enzyme activity, inhibitor; 10 µM).
The remaining binding of `CNC(=O)Nc1ccc2c(c1)CC[C@@]21OC(=O)N(CC(=O)N(Cc2ccc(F)cc2)[C@@H](C)C(F)(F)F)C1=O` is reported as 100% (cell-free assay, competition with immobilised ligand; 1 µM).
For `CN1CC(Oc2cnc(C#N)cc2-c2ccn3nc(NC(=O)C4CC4)cc3c2)C1`, the inhibition was -2% (enzyme activity, inhibitor; 1 µM).
The inhibition of `Cc1ccc(Nc2nccc(N(C)c3ccc4c(C)n(C)nc4c3)n2)cc1S(N)(=O)=O` is reported as 5% (enzyme activity, inhibitor; 0.3 µM).
The remaining binding of `CO[C@H]1CC[C@H](CNc2ccc(S(=O)(=O)NC(=O)c3ccc(N4CCN(CC5=C(c6ccc(Cl)cc6)CC(C)(C)CC5)CC4)cc3Oc3cnc4[nH]ccc4c3)cc2[N+](=O)[O-])CC1` is reported as 91% (cell-free assay, competition with immobilised ligand; 1 µM).
`CC(C)(C)c1nc(-c2cccc(NS(=O)(=O)c3c(F)cccc3F)c2F)c(-c2ccnc(N)n2)s1` gave a remaining activity of 101% (enzyme activity, inhibitor, radiometric; 1 µM).
With `COc1cc2ncnc(Nc3ccc(Oc4ccccc4)c(C)c3C)c2cc1OC` the inhibition was 0% (enzyme activity, inhibitor; 1 µM).
The remaining binding of `CC(=O)c1c(NS(C)(=O)=O)c2cc(-c3ccc(Cl)cc3)c(-c3ccc(Cl)cc3Cl)nc2n(C)c1=O` is reported as 92% (cell-free assay, competition with immobilised ligand; 1 µM).
